Measurements: ChEMBL document CHEMBL2331542, “Synthesis and in vitro antibacterial activity of quinolone/naphthyridone derivatives containing 3-alkoxyimino-4-(methyl)aminopiperidine scaffolds” (2013)
Converted amounts (≈) assume the structure as drawn.

How the values were obtained:
Format in all cases: functional
Escherichia coli [1] = assay: Antibacterial activity against extended-spectrum beta-lactamase-producing Escherichia coli isolate 12-4
Procedure, shortened: (§1)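 MIC determined in vitro by a standard technique and defined as the lowest compound concentration giving complete inhibition of bacterial growth. The Gram-positive and Gram-negative panels were tested alongside gemifloxacin, levofloxacin and ciprofloxacin reference drugs.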

Escherichia coli [2] = assay: Antibacterial activity against extended-spectrum beta-lactamase-producing Escherichia coli isolate 12-2; procedure, shortened: as §1
Escherichia coli [3] = assay: Antibacterial activity against extended-spectrum beta-lactamase-producing Escherichia coli isolate 12-1; procedure, shortened: as §1
Escherichia coli [4] = assay: Antibacterial activity against Escherichia coli isolate 12-5; procedure, shortened: as §1
Escherichia coli [5] = assay: Antibacterial activity against Escherichia coli isolate 12-4; procedure, shortened: as §1
Escherichia coli [6] = assay: Antibacterial activity against Escherichia coli isolate 12-1; procedure, shortened: as §1
Escherichia coli [7] = assay: Antibacterial activity against Escherichia coli ATCC 25922; procedure, shortened: as §1
Streptococcus pneumoniae [8] = assay: Antibacterial activity against Streptococcus pneumoniae isolate 12-5; procedure, shortened: as §1
Streptococcus pneumoniae [9] = assay: Antibacterial activity against Streptococcus pneumoniae isolate 12-2; procedure, shortened: as §1
[10] = tested on: Staphylococcus epidermidis; assay: Antibacterial activity against methicillin-resistant Staphylococcus epidermidis isolate 12-35
Procedure, shortened: (§2)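 MIC determined in vitro by standard techniques, defined as the lowest compound concentration giving complete inhibition of bacterial growth. Gemifloxacin, levofloxacin and ciprofloxacin were tested alongside as reference drugs.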

[11] = tested on: Staphylococcus epidermidis; assay: Antibacterial activity against methicillin-resistant Staphylococcus epidermidis isolate 12-33; procedure, shortened: as §2
[12] = tested on: Staphylococcus epidermidis; assay: Antibacterial activity against methicillin-resistant Staphylococcus epidermidis isolate 12-5; procedure, shortened: as §2
[13] = tested on: Staphylococcus epidermidis; assay: Antibacterial activity against methicillin-sensitive Staphylococcus epidermidis isolate 12-3; procedure, shortened: as §1
[14] = tested on: Staphylococcus epidermidis; assay: Antibacterial activity against methicillin-sensitive Staphylococcus epidermidis isolate 12-2; procedure, shortened: as §1
[15] = tested on: Staphylococcus epidermidis; assay: Antibacterial activity against methicillin-sensitive Staphylococcus epidermidis isolate 12-1; procedure, shortened: as §1
Staphylococcus aureus [16] = assay: Antibacterial activity against methicillin-resistant Staphylococcus aureus isolate 12-15; procedure, shortened: as §2
Staphylococcus aureus [17] = assay: Antibacterial activity against methicillin-resistant Staphylococcus aureus isolate 12-13; procedure, shortened: as §2
Staphylococcus aureus [18] = assay: Antibacterial activity against methicillin-resistant Staphylococcus aureus isolate 12-3; procedure, shortened: as §2
Staphylococcus aureus [19] = assay: Antibacterial activity against methicillin-sensitive Staphylococcus aureus isolate 12-10; procedure, shortened: as §1
Staphylococcus aureus [20] = assay: Antibacterial activity against methicillin-sensitive Staphylococcus aureus isolate 12-7; procedure, shortened: as §1
Staphylococcus aureus [21] = assay: Antibacterial activity against methicillin-sensitive Staphylococcus aureus isolate 12-6; procedure, shortened: as §1
Staphylococcus aureus [22] = assay: Antibacterial activity against Staphylococcus aureus […]; procedure, shortened: as §1
Pseudomonas aeruginosa [23] = assay: Antibacterial activity against Pseudomonas aeruginosa isolate 12-2; procedure, shortened: as §1
Pseudomonas aeruginosa [24] = assay: Antibacterial activity against Pseudomonas aeruginosa isolate 12-1; procedure, shortened: as §1
Pseudomonas aeruginosa [25] = assay: Antibacterial activity against Pseudomonas aeruginosa ATCC 27853; procedure, shortened: as §1
Klebsiella pneumoniae [26] = assay: Antibacterial activity against extended-spectrum beta-lactamase-producing Klebsiella pneumoniae isolate 12-4; procedure, shortened: as §1
Klebsiella pneumoniae [27] = assay: Antibacterial activity against extended-spectrum beta-lactamase-producing Klebsiella pneumoniae isolate 12-2; procedure, shortened: as §1
Klebsiella pneumoniae [28] = assay: Antibacterial activity against extended-spectrum beta-lactamase-producing Klebsiella pneumoniae isolate 12-1; procedure, shortened: as §1
Klebsiella pneumoniae [29] = assay: Antibacterial activity against Klebsiella pneumoniae isolate 12-4; procedure, shortened: as §1
Klebsiella pneumoniae [30] = assay: Antibacterial activity against Klebsiella pneumoniae isolate 12-2; procedure, shortened: as §1
Klebsiella pneumoniae [31] = assay: Antibacterial activity against Klebsiella pneumoniae isolate 12-1; procedure, shortened: as §1

| SMILES | MIC (Escherichia coli [1]) [µg/mL] | MIC (Escherichia coli [2]) [µg/mL] | MIC (Escherichia coli [3]) [µg/mL] | MIC (Escherichia coli [4]) [µg/mL] | MIC (Escherichia coli [5]) [µg/mL] | MIC (Escherichia coli [6]) [µg/mL] | MIC (Escherichia coli [7]) [µg/mL] | MIC (Streptococcus pneumoniae [8]) [µg/mL] | MIC (Streptococcus pneumoniae [9]) [µg/mL] | MIC [10] [µg/mL] | MIC [11] [µg/mL] | MIC [12] [µg/mL] | MIC [13] [µg/mL] | MIC [14] [µg/mL] | MIC [15] [µg/mL] | MIC (Staphylococcus aureus [16]) [µg/mL] | MIC (Staphylococcus aureus [17]) [µg/mL] | MIC (Staphylococcus aureus [18]) [µg/mL] | MIC (Staphylococcus aureus [19]) [µg/mL] | MIC (Staphylococcus aureus [20]) [µg/mL] | also measured |
| --- | --- | --- | --- | --- | --- | --- | --- | --- | --- | --- | --- | --- | --- | --- | --- | --- | --- | --- | --- | --- | --- |
| CNC1CCN(c2c(F)cc3c(=O)c(C(=O)O)cn(C4CC4)c3c2F)C/C1=N\OC (stereo not drawn) | 128 (≈ 304 µM) | > 128 | > 128 | > 128 | > 128 | 2 (≈ 4.76 µM) | 0.03 (≈ 0.0714 µM) | 0.06 (≈ 0.143 µM) | 0.06 (≈ 0.143 µM) | 0.015 (≈ 0.0357 µM) | < 0.008 | 0.015 (≈ 0.0357 µM) | 0.25 (≈ 0.595 µM) | 0.5 (≈ 1.19 µM) | 0.25 (≈ 0.595 µM) | 0.06 (≈ 0.143 µM) | 0.06 (≈ 0.143 µM) | 0.06 (≈ 0.143 µM) | 0.03 (≈ 0.0714 µM) | 0.06 (≈ 0.143 µM) | MIC (Staphylococcus aureus [21]): 0.03 µg/mL (≈ 0.0714 µM); MIC (Staphylococcus aureus [22]): 0.25 µg/mL (≈ 0.595 µM); MIC (Pseudomonas aeruginosa [23]): 8 µg/mL (≈ 19 µM); MIC (Pseudomonas aeruginosa [24]): 8 µg/mL (≈ 19 µM); MIC (Pseudomonas aeruginosa [25]): 4 µg/mL (≈ 9.51 µM); MIC (Klebsiella pneumoniae [26]): 0.5 µg/mL (≈ 1.19 µM); MIC (Klebsiella pneumoniae [27]): 8 µg/mL (≈ 19 µM); MIC (Klebsiella pneumoniae [28]): 8 µg/mL (≈ 19 µM); MIC (Klebsiella pneumoniae [29]): 0.5 µg/mL (≈ 1.19 µM); MIC (Klebsiella pneumoniae [30]): 0.5 µg/mL (≈ 1.19 µM); MIC (Klebsiella pneumoniae [31]): 0.5 µg/mL (≈ 1.19 µM) |
| CNC1CCN(c2ccc3c(=O)c(C(=O)O)cn(C4CC4)c3n2)C/C1=N\OC (stereo not drawn) | 64 (≈ 166 µM) | 128 (≈ 332 µM) | > 128 | > 128 | > 128 | 64 (≈ 166 µM) | 0.5 (≈ 1.3 µM) | 4 (≈ 10.4 µM) | 4 (≈ 10.4 µM) | 2 (≈ 5.19 µM) | 4 (≈ 10.4 µM) | 2 (≈ 5.19 µM) | 8 (≈ 20.8 µM) | 16 (≈ 41.5 µM) | 8 (≈ 20.8 µM) | 4 (≈ 10.4 µM) | 4 (≈ 10.4 µM) | 4 (≈ 10.4 µM) | 2 (≈ 5.19 µM) | 4 (≈ 10.4 µM) | MIC (Staphylococcus aureus [21]): 2 µg/mL (≈ 5.19 µM); MIC (Staphylococcus aureus [22]): 0.5 µg/mL (≈ 1.3 µM); MIC (Pseudomonas aeruginosa [23]): 8 µg/mL (≈ 20.8 µM); MIC (Pseudomonas aeruginosa [24]): 16 µg/mL (≈ 41.5 µM); MIC (Pseudomonas aeruginosa [25]): 8 µg/mL (≈ 20.8 µM); MIC (Klebsiella pneumoniae [26]): 2 µg/mL (≈ 5.19 µM); MIC (Klebsiella pneumoniae [27]): > 128 µg/mL; MIC (Klebsiella pneumoniae [28]): 128 µg/mL (≈ 332 µM); MIC (Klebsiella pneumoniae [29]): 2 µg/mL (≈ 5.19 µM); MIC (Klebsiella pneumoniae [30]): 2 µg/mL (≈ 5.19 µM); MIC (Klebsiella pneumoniae [31]): 2 µg/mL (≈ 5.19 µM) |
| CCO/N=C1\CN(c2c(F)cc3c(=O)c(C(=O)O)cn(C4CC4)c3c2OC)CCC1NC (stereo not drawn) | 32 (≈ 71.7 µM) | > 128 | > 128 | > 128 | > 128 | 8 (≈ 17.9 µM) | 16 (≈ 35.8 µM) | 1 (≈ 2.24 µM) | 0.25 (≈ 0.56 µM) | 1 (≈ 2.24 µM) | 1 (≈ 2.24 µM) | 1 (≈ 2.24 µM) | 0.5 (≈ 1.12 µM) | 1 (≈ 2.24 µM) | 0.5 (≈ 1.12 µM) | 0.25 (≈ 0.56 µM) | 0.25 (≈ 0.56 µM) | 0.25 (≈ 0.56 µM) | 0.125 (≈ 0.28 µM) | 32 (≈ 71.7 µM) | MIC (Staphylococcus aureus [21]): 0.25 µg/mL (≈ 0.56 µM); MIC (Staphylococcus aureus [22]): 0.125 µg/mL (≈ 0.28 µM); MIC (Pseudomonas aeruginosa [23]): 16 µg/mL (≈ 35.8 µM); MIC (Pseudomonas aeruginosa [24]): 16 µg/mL (≈ 35.8 µM); MIC (Pseudomonas aeruginosa [25]): 16 µg/mL (≈ 35.8 µM); MIC (Klebsiella pneumoniae [26]): > 128 µg/mL; MIC (Klebsiella pneumoniae [27]): 32 µg/mL (≈ 71.7 µM); MIC (Klebsiella pneumoniae [28]): 32 µg/mL (≈ 71.7 µM); MIC (Klebsiella pneumoniae [29]): 2 µg/mL (≈ 4.48 µM); MIC (Klebsiella pneumoniae [30]): 4 µg/mL (≈ 8.96 µM); MIC (Klebsiella pneumoniae [31]): 4 µg/mL (≈ 8.96 µM) |
